Source: ChEMBL document CHEMBL5653630, “Activation of the p53-MDM4 regulatory axis defines the anti-tumour response to PRMT5 inhibition through its role in regulating cellular splicing” (Sci Rep, 2018)
The source made the active and inactive calls. The calls are words filed in the database; no cut-off is given here.

Tests used:
[1] = test system: J82; test: Antiproliferative activity against human J82 cells assessed as cell growth inhibition incubated for 6 days by celltiter-glo assay; type: functional; conditions: J82, 144 h, time 6 day
How it was run: (§1)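 Cells seeded in 384-well plates at an optimized density and held 24 h. Day 0: treated in duplicate with a 20-point two-fold series (top dose ≤29 μM, ≤0.15% DMSO) and incubated 6 days. CellTiter-Glo luminescence read at Day 0 and Day 6. Four-parameter fit. gIC50 = midpoint of the growth window between DMSO and T0. Curves required ≥1.5 population doublings.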

[2] = test system: JM1; test: Antiproliferative activity against human JM1 cells assessed as cell growth inhibition incubated for 6 days by celltiter-glo assay; type: functional; conditions: JM1, 144 h, time 6 day; how it was run: as §1
[3] = test system: JVM-2; test: Antiproliferative activity against human JVM-2 cells assessed as cell growth inhibition incubated for 6 days by celltiter-glo assay; type: functional; conditions: JVM-2, 144 h, time 6 day; how it was run: as §1
[4] = test system: LN-229; test: Antiproliferative activity against human LN-229 cells assessed as cell growth inhibition incubated for 6 days by celltiter-glo assay; type: functional; conditions: LN-229, 144 h, time 6 day; how it was run: as §1
[5] = test system: MDA-MB-231; test: Antiproliferative activity against human MDA-MB-231 cells assessed as cell growth inhibition incubated for 6 days by celltiter-glo assay; type: functional; conditions: MDA-MB-231, 144 h, time 6 day; how it was run: as §1
[6] = Antiproliferative activity against human MINO cells assessed as cell growth inhibition incubated for 6 days by celltiter-glo assay; type: functional; conditions: 144 h, time 6 day; how it was run: as §1
[7] = test system: NCI-H526; test: Antiproliferative activity against human NCI-H526 cells assessed as cell growth inhibition incubated for 6 days by celltiter-glo assay; type: functional; conditions: NCI-H526, 144 h, time 6 day; how it was run: as §1
[8] = test system: NU-DHL-1; test: Antiproliferative activity against human NU-DHL-1 cells assessed as cell growth inhibition incubated for 6 days by celltiter-glo assay; type: functional; conditions: NU-DHL-1, 144 h, time 6 day; how it was run: as §1
[9] = Antiproliferative activity against human PER-624 cells assessed as cell growth inhibition incubated for 6 days by celltiter-glo assay; type: functional; conditions: PER-624, 144 h, time 6 day; how it was run: as §1
[10] = test system: RCK8; test: Antiproliferative activity against human RCK8 cells assessed as cell growth inhibition incubated for 6 days by celltiter-glo assay; type: functional; conditions: RCK8, 144 h, time 6 day; how it was run: as §1
[11] = test system: SUD4; test: Antiproliferative activity against human SU-DHL-4 cells assessed as cell growth inhibition incubated for 6 days by celltiter-glo assay; type: functional; conditions: SU-DHL-4, 144 h, time 6 day; how it was run: as §1
[12] = test system: UMUC3; test: Antiproliferative activity against human UMUC3 cells assessed as cell growth inhibition incubated for 6 days by celltiter-glo assay; type: functional; conditions: UMUC3, 144 h, time 6 day; how it was run: as §1
[13] = test system: JeKo-1; test: Induction of cell cycle arrest in human JeKo-1 cells assessed as increase in 2n cell population measured upto 5000 nM measured for 3 days by propidium iodide staining based flow cytometric analysis; type: functional; conditions: time 3.0 day
[14] = Antiproliferative activity against human Ri-1 cells assessed as cell growth inhibition incubated for 6 days by celltiter-glo assay; type: functional; conditions: Ri-1, 144 h, time 6 day
How it was run: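 Cells seeded in 384-well plates at an optimized density and held 24 h. CellTiter-Glo luminescence read at Day 0 and Day 6. Four-parameter fit. gIC50 = midpoint of the growth window between DMSO and T0. Curves required ≥1.5 population doublings.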

[15] = test system: C-4-II; test: Antiproliferative activity against human C-4-II cells assessed as cell growth inhibition incubated for 10 days; type: functional; conditions: 240 h, time 10 day
How it was run: (§2)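 Cells kept in RPMI-1640 with 10% FBS, 2 mM L-alanyl-L-glutamine and 1 mM Na pyruvate (or a special medium) at 37°C, 5% CO2. Compound added 24 h after seeding, 10 concentrations in 3.16-fold dilution, 0.1% DMSO final. Medium replaced and cells re-dosed at 168 h; 240 h incubation. Nuclei fixed, dye-stained and imaged. gIC50 = growth midway between untreated and time-zero cell counts, from a 4-parameter fit.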

[16] = test system: K562; test: Antiproliferative activity against human K562 cells assessed as cell growth inhibition incubated for 10 days; type: functional; conditions: K562, 240 h, time 10 day
How it was run: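 Eurofins-panel 10-day assay in 384-well plates. Cells grown in RPMI-1640 with 10% FBS, 2 mM L-alanyl-L-glutamine and 1mM Na pyruvate, or a special medium, at 37°C in 5% CO₂. Compound added 24 h after seeding, 10-point 3.16-fold series in 0.1% DMSO. Medium replaced and compound re-dosed at 168 h. Nuclei fixed and stained after 240 h, then imaged to give a relative cell count. gIC50 is the concentration giving growth midway between untreated and time-zero counts, from a 4-parameter fit.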

[17] = test system: SW-403; test: Antiproliferative activity against human SW403 cells assessed as cell growth inhibition incubated for 10 days; type: functional; conditions: SW-403, 240 h, time 10 day
[18] = test system: RL95-2; test: Antiproliferative activity against human RL95-2 cells assessed as cell growth inhibition incubated for 10 days; type: functional; conditions: RL95-2, 240 h, time 10 day
[19] = test system: RPMI-6666; test: Antiproliferative activity against human RPMI-6666 cells assessed as cell growth inhibition incubated for 10 days; type: functional; conditions: RPMI-6666, 240 h, time 10 day
[20] = test system: FaDu; test: Antiproliferative activity against human FaDu cells assessed as cell growth inhibition incubated for 10 days; type: functional; conditions: 240 h, time 10 day
How it was run: (§3)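 Outsourced panel run in 384-well plates. Cells were grown in RPMI-1640/10% FBS or a special medium at 37°C, 5% CO2. Compound was added 24 h after seeding as a 10-point, 3.16-fold series in 0.1% DMSO. Medium was refreshed and cells re-dosed at 168 h, with a time-zero plate kept. At 240 h cells were fixed, nuclei stained and imaged. gIC50 is growth midway between untreated and time zero, from a 4-parameter fit.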

[21] = test system: SNU-423; test: Antiproliferative activity against human SNU-423 cells assessed as cell growth inhibition incubated for 10 days; type: functional; conditions: SNU-423, 240 h, time 10 day
[22] = test system: HepG2; test: Antiproliferative activity against human HepG2 cells assessed as cell growth inhibition incubated for 10 days; type: functional; conditions: HepG2, 240 h, time 10 day; how it was run: as §3
[23] = test system: CHL-1; test: Antiproliferative activity against human CHL-1 cells assessed as cell growth inhibition incubated for 10 days; type: functional; conditions: CHL-1, 240 h, time 10 day; how it was run: as §2
[24] = test system: SK-N-FI; test: Antiproliferative activity against human SK-N-FI cells assessed as cell growth inhibition incubated for 10 days; type: functional; conditions: 240 h, time 10 day
[25] = test system: SK-N-AS; test: Antiproliferative activity against human SK-N-AS cells assessed as cell growth inhibition incubated for 10 days; type: functional; conditions: 240 h, time 10 day
[26] = test system: Calu-6; test: Antiproliferative activity against human Calu-6 cells assessed as cell growth inhibition incubated for 10 days; type: functional; conditions: Calu-6, 240 h, time 10 day; how it was run: as §3
[27] = test system: SHP77; test: Antiproliferative activity against human SHP77 cells assessed as cell growth inhibition incubated for 10 days; type: functional; conditions: SHP77, 240 h, time 10 day
[28] = Antiproliferative activity against human HLF cells assessed as cell growth inhibition incubated for 10 days; type: functional; conditions: 240 h, time 10 day; how it was run: as §3
[29] = test system: CGTH-W-1; test: Antiproliferative activity against human CGTH-W-1 cells assessed as cell growth inhibition incubated for 10 days; type: functional; conditions: CGTH-W-1, 240 h, time 10 day; how it was run: as §2
[30] = biological target: Protein arginine N-methyltransferase 5 (Homo sapiens) (UniProt O14744); test: Inhibition of PRMT5 in p53 knockout human Z138 cells effect on p21 expression at 500 nM incubated for 3 to 11 days by Western blot analysis; type: cell-based; conditions: time 3-11 day
Chain of Protein arginine N-methyltransferase 5 (Homo sapiens) (O14744 whole entry): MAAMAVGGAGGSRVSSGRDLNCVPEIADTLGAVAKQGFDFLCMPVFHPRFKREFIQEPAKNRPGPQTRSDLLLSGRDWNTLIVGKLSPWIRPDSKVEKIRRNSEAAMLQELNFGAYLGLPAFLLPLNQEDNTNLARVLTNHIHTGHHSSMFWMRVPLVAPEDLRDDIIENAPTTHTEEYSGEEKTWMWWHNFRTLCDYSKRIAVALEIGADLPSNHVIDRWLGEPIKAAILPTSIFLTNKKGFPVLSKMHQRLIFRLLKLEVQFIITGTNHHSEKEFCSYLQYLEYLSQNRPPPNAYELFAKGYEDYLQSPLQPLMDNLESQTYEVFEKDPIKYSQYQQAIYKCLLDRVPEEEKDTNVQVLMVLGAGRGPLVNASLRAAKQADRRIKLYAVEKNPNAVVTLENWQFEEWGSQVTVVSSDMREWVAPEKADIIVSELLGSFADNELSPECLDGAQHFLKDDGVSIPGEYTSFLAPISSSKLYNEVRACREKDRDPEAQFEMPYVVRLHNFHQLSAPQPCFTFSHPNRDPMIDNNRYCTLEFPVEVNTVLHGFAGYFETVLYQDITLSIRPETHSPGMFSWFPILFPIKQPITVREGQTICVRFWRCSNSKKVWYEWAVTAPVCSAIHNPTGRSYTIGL

| SMILES | GI50 [1] | GI50 [2] | GI50 [3] | GI50 [4] | GI50 [5] | GI50 [6] | GI50 [7] | GI50 [8] | GI50 [9] | GI50 [10] | GI50 [11] | GI50 [12] | other results |
| --- | --- | --- | --- | --- | --- | --- | --- | --- | --- | --- | --- | --- | --- |
| CC(=O)N1CCC(Nc2cc(C(=O)NC[C@H](O)CN3CCc4ccccc4C3)ncn2)CC1 [PEMRAMETOSTAT] | 29300 nM | 79 nM | 9 nM | 254 nM | 544 nM | 130 nM | 275 nM | 333 nM | 524 nM | 529 nM | 492 nM | 29300 nM | Activity [13]: inactive |
| O=C(NC[C@H](O)CN1CCc2ccccc2C1)c1ccnc(NC2CCC2)c1 | 20900 nM | 76 nM | 172 nM | 1150 nM | 2930 nM | 536 nM | 138 nM | 101 nM | 526 nM | 2110 nM | 571 nM | 19200 nM | GI50 [14]: 68 nM; GI50 [15]: 266 nM; GI50 [16]: 146 nM; GI50 [17]: 153 nM; GI50 [18]: 218 nM; GI50 [19]: 748 nM; GI50 [20]: 15.4 nM; GI50 [21]: 66 nM; GI50 [22]: 214 nM; GI50 [23]: 247 nM; GI50 [24]: 308 nM; GI50 [25]: 31.9 nM; GI50 [26]: 206 nM; GI50 [27]: 152 nM; GI50 [28]: 87.7 nM; GI50 [29]: 82.2 nM; inhibition [30]: inactive |
